# Data taken from ChEMBL document CHEMBL4689842, “EUbOPEN Chemogenomics Library wave 1” (2021).
# System: Fibroblast
# Assay: Multiplex assay against human fibroblast
# Type: toxicity, cell-based
# Procedure, shortened: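 Four dyes were applied at seeding to live cells: Hoechst33342, BioTracker Green Microtubule Cytoskeleton Dye, MitoTracker Red and Annexin V Alexa Fluor 680. Imaging after compound addition used a CQ1 microscope at 37°C and 5% CO2. CellPathfinder machine-learning gating then sorted cells into Hoechst high-intensity objects or normal cells, normal cells into healthy, pyknosed or fragmented nuclei, and pyknosed cells into mitotic or apoptotic, with tubulin, mitochondrial-mass and membrane-permeability phenotypes given as per cents of healthy-nucleus cells.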
# [1] = 12 h, 1 µM, compound concentration 1 uM, replicate 1
# [2] = 12 h, 1 µM, compound concentration 1 uM, replicate 2
# [3] = 12 h, 10 µM, compound concentration 10 uM, replicate 1
# [4] = 12 h, 10 µM, compound concentration 10 uM, replicate 2
# [5] = 24 h, 1 µM, compound concentration 1 uM, replicate 1
# [6] = 24 h, 1 µM, compound concentration 1 uM, replicate 2
# [7] = 24 h, 10 µM, compound concentration 10 uM, replicate 1
# [8] = 24 h, 10 µM, compound concentration 10 uM, replicate 2
# [9] = 48 h, 1 µM, compound concentration 1 uM, replicate 1
# [10] = 48 h, 1 µM, compound concentration 1 uM, replicate 2
# [11] = 48 h, 10 µM, compound concentration 10 uM, replicate 1
# [12] = 48 h, 10 µM, compound concentration 10 uM, replicate 2
smiles,measurement,setting,value
CN(C)C(=O)C(CCN1CCC(O)(c2ccc(Cl)cc2)CC1)(c1ccccc1)c1ccccc1.Cl [LOPERAMIDE HYDROCHLORIDE],Population Apoptotic (%),[1],54%
same,Population Fragmented Nuclei (%),[1],26%
same,Population Healthy Nuclei (%),[1],42%
same,Population Hoechst High Intensity Objects (%),[1],12%
same,Population Membrane Permeable-Phenotype (%),[1],19%
same,Population Mitochondria Different-Phenotype (%),[1],19%
same,Population Mitotic Cells (%),[1],45%
same,Population Normal (%),[1],87%
same,Population Pyknosed Nuclei (%),[1],31%
same,Population Tubulin-Different-Phenotype (%),[1],54%
same,Total Cell Count,[1],155
same,Population Apoptotic (%),[2],25%
same,Population Fragmented Nuclei (%),[2],5%
same,Population Healthy Nuclei (%),[2],88%
same,Population Hoechst High Intensity Objects (%),[2],7%
same,Population Membrane Permeable-Phenotype (%),[2],11%
same,Population Mitochondria Different-Phenotype (%),[2],90%
same,Population Mitotic Cells (%),[2],75%
same,Population Normal (%),[2],92%
same,Population Pyknosed Nuclei (%),[2],6%
same,Population Tubulin-Different-Phenotype (%),[2],65%
same,Total Cell Count,[2],55
same,Population Apoptotic (%),[3],64%
same,Population Fragmented Nuclei (%),[3],23%
same,Population Healthy Nuclei (%),[3],29%
same,Population Hoechst High Intensity Objects (%),[3],12%
same,Population Membrane Permeable-Phenotype (%),[3],0%
same,Population Mitochondria Different-Phenotype (%),[3],87%
same,Population Mitotic Cells (%),[3],35%
same,Population Normal (%),[3],87%
same,Population Pyknosed Nuclei (%),[3],46%
same,Population Tubulin-Different-Phenotype (%),[3],92%
same,Total Cell Count,[3],158
same,Population Apoptotic (%),[4],82%
same,Population Fragmented Nuclei (%),[4],8%
same,Population Healthy Nuclei (%),[4],48%
same,Population Hoechst High Intensity Objects (%),[4],6%
same,Population Membrane Permeable-Phenotype (%),[4],94%
same,Population Mitochondria Different-Phenotype (%),[4],100%
same,Population Mitotic Cells (%),[4],17%
same,Population Normal (%),[4],93%
same,Population Pyknosed Nuclei (%),[4],43%
same,Population Tubulin-Different-Phenotype (%),[4],100%
same,Total Cell Count,[4],64
same,Population Apoptotic (%),[5],45%
same,Population Fragmented Nuclei (%),[5],22%
same,Population Healthy Nuclei (%),[5],52%
same,Population Hoechst High Intensity Objects (%),[5],12%
same,Population Membrane Permeable-Phenotype (%),[5],19%
same,Population Mitochondria Different-Phenotype (%),[5],20%
same,Population Mitotic Cells (%),[5],54%
same,Population Normal (%),[5],87%
same,Population Pyknosed Nuclei (%),[5],25%
same,Population Tubulin-Different-Phenotype (%),[5],55%
same,Total Cell Count,[5],157
same,Population Apoptotic (%),[6],53%
same,Population Fragmented Nuclei (%),[6],5%
same,Population Healthy Nuclei (%),[6],71%
same,Population Hoechst High Intensity Objects (%),[6],4%
same,Population Membrane Permeable-Phenotype (%),[6],16%
same,Population Mitochondria Different-Phenotype (%),[6],89%
same,Population Mitotic Cells (%),[6],46%
same,Population Normal (%),[6],95%
same,Population Pyknosed Nuclei (%),[6],22%
same,Population Tubulin-Different-Phenotype (%),[6],62%
same,Total Cell Count,[6],68
same,Population Apoptotic (%),[7],82%
same,Population Fragmented Nuclei (%),[7],26%
same,Population Healthy Nuclei (%),[7],33%
same,Population Hoechst High Intensity Objects (%),[7],24%
same,Population Membrane Permeable-Phenotype (%),[7],7%
same,Population Mitochondria Different-Phenotype (%),[7],77%
same,Population Mitotic Cells (%),[7],17%
same,Population Normal (%),[7],75%
same,Population Pyknosed Nuclei (%),[7],39%
same,Population Tubulin-Different-Phenotype (%),[7],92%
same,Total Cell Count,[7],156
same,Population Apoptotic (%),[8],98%
same,Population Fragmented Nuclei (%),[8],10%
same,Population Healthy Nuclei (%),[8],26%
same,Population Hoechst High Intensity Objects (%),[8],10%
same,Population Membrane Permeable-Phenotype (%),[8],86%
same,Population Mitochondria Different-Phenotype (%),[8],95%
same,Population Mitotic Cells (%),[8],1%
same,Population Normal (%),[8],89%
same,Population Pyknosed Nuclei (%),[8],62%
same,Population Tubulin-Different-Phenotype (%),[8],95%
same,Total Cell Count,[8],70
same,Population Apoptotic (%),[9],67%
same,Population Fragmented Nuclei (%),[9],29%
same,Population Healthy Nuclei (%),[9],46%
same,Population Hoechst High Intensity Objects (%),[9],14%
same,Population Membrane Permeable-Phenotype (%),[9],8%
same,Population Mitochondria Different-Phenotype (%),[9],9%
same,Population Mitotic Cells (%),[9],32%
same,Population Normal (%),[9],85%
same,Population Pyknosed Nuclei (%),[9],23%
same,Population Tubulin-Different-Phenotype (%),[9],56%
same,Total Cell Count,[9],155
same,Population Apoptotic (%),[10],75%
same,Population Fragmented Nuclei (%),[10],34%
same,Population Healthy Nuclei (%),[10],62%
same,Population Hoechst High Intensity Objects (%),[10],12%
same,Population Membrane Permeable-Phenotype (%),[10],12%
same,Population Mitochondria Different-Phenotype (%),[10],8%
same,Population Mitotic Cells (%),[10],25%
same,Population Normal (%),[10],87%
same,Population Pyknosed Nuclei (%),[10],3%
same,Population Tubulin-Different-Phenotype (%),[10],70%
same,Total Cell Count,[10],137
same,Population Apoptotic (%),[11],86%
same,Population Fragmented Nuclei (%),[11],36%
same,Population Healthy Nuclei (%),[11],38%
same,Population Hoechst High Intensity Objects (%),[11],36%
same,Population Membrane Permeable-Phenotype (%),[11],2%
same,Population Mitochondria Different-Phenotype (%),[11],70%
same,Population Mitotic Cells (%),[11],13%
same,Population Normal (%),[11],63%
same,Population Pyknosed Nuclei (%),[11],25%
same,Population Tubulin-Different-Phenotype (%),[11],70%
same,Total Cell Count,[11],139
same,Population Apoptotic (%),[12],90%
same,Population Fragmented Nuclei (%),[12],37%
same,Population Healthy Nuclei (%),[12],52%
same,Population Hoechst High Intensity Objects (%),[12],45%
same,Population Membrane Permeable-Phenotype (%),[12],0%
same,Population Mitochondria Different-Phenotype (%),[12],85%
same,Population Mitotic Cells (%),[12],9%
same,Population Normal (%),[12],54%
same,Population Pyknosed Nuclei (%),[12],9%
same,Population Tubulin-Different-Phenotype (%),[12],88%
same,Total Cell Count,[12],214
